In brackets after ≈: the same amount, converted by molar mass. Activity calls are given as the source filed them. No cut-off for these calls is given here. Starred links: 1 amine or outer side, 2 acyl side, 3 side chain; linkers in the order of their positions; H or OH if unused. Positions of bridges follow the written chain, without caps; N, C: chain ends. Non-standard residues stand in square brackets, D forms with d. Residues, ends and D or L forms follow the SMILES beside them. *: point of attachment. pTerphenylCO(4''-OnC5H11) = CCCCCOc1ccc(-c2ccc(-c3ccc(C(=O)*)cc3)cc2)cc1; Orn(4R-OH,5R-OH) = O=C([C@H](C[C@@H](O)[C@@H](O)N[*:3])N[*:1])[*:2]; hTyr(3S-OH,4S-OH) = N[C@H](C(=O)O)[C@H](O)[C@@H](O)c1ccc(O)cc1; Pro(3S-OH,4S-Me) = C[C@H]1CN[C@H](C(=O)O)[C@H]1O; Hyp = O=C(O)[C@@H]1C[C@@H](O)CN1
Tests used:
Nakaseomyces glabratus [1] = assay: Fungicidal activity against Candida glabrata isolate 1 assessed as log reduction in bacterial count at 4 times MIC after drug exposure for 1 hr followed by washout measured after 48 hrs in the absence of drug by PAFE study; assay type: functional
Summary of the method: (§1)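 Starting inoculum ~1 x 10^5 to 5 x 10^5 CFU/ml in MOPS-buffered RPMI 1640 (pH 7.0) with drug at multiples of the CLSI M27-A3 MIC. After 1 h at 35°C, cells washed and centrifuged three times at 1,400 x g for 10 min, then resuspended in warm drug-free RPMI. Shaken at 35°C and plated on SDA at 0–48 h; CFU counted after 48 h. Run twice per isolate; means.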

Candida parapsilosis [2] = assay: Antifungal activity against Candida parapsilosis isolate S by CLSI M27-A3 broth microdilution method; assay type: functional; conditions: Lodderomyces parapsilosis
Summary of the method: (§2)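 CLSI M27-A3 broth microdilution in RPMI 1640 buffered to pH 7.0 with MOPS. Starting inoculum 0.5 x 10^3 to 2.5 x 10^3 cells/ml, incubated at 35°C. MIC read as the lowest concentration giving >50% growth reduction versus control. Each isolate tested on at least three occasions.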

Candida parapsilosis [3] = assay: Fungicidal activity against Candida parapsilosis isolate S assessed as log reduction in bacterial count at 4 times MIC after 48 hrs by time-kill analysis; assay type: functional; conditions: Lodderomyces parapsilosis
Summary of the method: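 Isolates subcultured twice on SDA, then suspended to 0.5 McFarland and diluted into RPMI 1640 (MOPS, pH 7.0) with or without anidulafungin, giving about 1 x 10^5 to 5 x 10^5 CFU/ml. Tubes were shaken at 35°C. Samples were taken at 0, 2, 4, 8, 12, 24 and 48 h, serially diluted 10-fold, plated on SDA, and CFU counted after 48 h at 35°C. Each isolate was run twice; mean values.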

Nakaseomyces glabratus [4] = assay: Fungicidal activity against Candida glabrata isolate 1 assessed as log reduction in bacterial count at MIC after drug exposure for 1 hr followed by washout measured after 48 hrs in the absence of drug by PAFE study; assay type: functional; summary of the method: as §1
Nakaseomyces glabratus [5] = assay: Increase in susceptibility to calcofluor white in Candida glabrata isolate 1 assessed as cell wall damage at 4 times MIC after 1 hr relative to control; assay type: functional, organism-based
Summary of the method: (§3)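 Cells recovered 8 h after a 1-h drug exposure were grown to exponential phase in YPD with 1% glucose and adjusted to OD599 0.1. Undiluted and 10-fold serially diluted cultures were spotted onto YPD plates containing calcofluor white, then incubated at 30°C for 72 h. Growth compared with no-drug control cells; triplicate.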

Nakaseomyces glabratus [6] = assay: Antifungal activity against Candida glabrata isolate 3 by CLSI M27-A3 broth microdilution method; assay type: functional; summary of the method: as §2
Candida parapsilosis [7] = assay: Antifungal activity against Candida parapsilosis isolate 1 coincubated with mouse J774 macrophages assessed as macrophage induced bacterial cell killing at 4 times MIC (reference value: 22 +/- 12 %); assay type: functional
Nakaseomyces glabratus [8] = assay: Increase in susceptibility to SDS in Candida glabrata isolate 3 assessed as cell wall damage at 4 times MIC after 1 hr relative to control; assay type: functional, organism-based
Summary of the method: (§4)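 Cells recovered 8 h after a 1-h drug exposure were grown in YPD with 1% glucose to exponential phase and adjusted to OD599 0.1. Undiluted culture and 10-fold serial dilutions were spotted onto YPD plates containing SDS (0.01 to 0.04%), then incubated 72 h at 30°C. Growth compared with unexposed control cells; triplicate.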

Candida albicans [9] = assay: Increase in susceptibility to calcofluor white in Candida albicans ATCC 90028 assessed as cell wall damage at 16 times MIC after 1 hr relative to control; assay type: functional, organism-based; summary of the method: as §3
Nakaseomyces glabratus [10] = assay: Antifungal activity against Candida glabrata isolate 1 coincubated with mouse J774 macrophages assessed as macrophage induced bacterial cell killing at 4 times MIC (reference value: 12 +/- 10 %); assay type: functional
Candida parapsilosis [11] = assay: Fungicidal activity against Candida parapsilosis isolate A assessed as log reduction in bacterial count at 16 times MIC after drug exposure for 1 hr followed by washout measured after 48 hrs in the absence of drug by PAFE study; assay type: functional; conditions: Lodderomyces parapsilosis
Summary of the method: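 Inoculum about 1 x 10^5 to 5 x 10^5 CFU/ml in RPMI 1640 (MOPS, pH 7.0) with drug, shaken at 35°C for 1 h. Cells were then washed and centrifuged at 1,400 x g for 10 min (3 cycles) and resuspended in warm drug-free RPMI. Samples plated on SDA at 0, 2, 4, 8, 12, 24 and 48 h; CFU counted after 48 h at 35°C. Run twice per isolate; means.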

Candida albicans [12] = assay: Antifungal activity against Candida albicans isolate 1 assessed as time period for bacterial growth inhibition at 16 times MIC after 1 hr drug exposure; assay type: functional
Summary of the method: (§5)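 Inoculum of about 1 x 10^5 to 5 x 10^5 CFU/ml in MOPS-buffered RPMI (pH 7.0), shaken at 35°C and exposed to drug for 1 h. Cells then washed and centrifuged three times and resuspended in drug-free warm RPMI. Samples plated on SDA at 0, 2, 4, 8, 12, 24 and 48 h, with CFU counted after 48 h at 35°C. Run twice per isolate; values are means.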

Candida albicans [13] = assay: Fungicidal activity against Candida albicans isolate S assessed as log reduction in bacterial count at 16 times MIC after drug exposure for 1 hr followed by washout measured after 48 hrs in the absence of drug by PAFE study; assay type: functional; summary of the method: as §1
Candida parapsilosis [14] = assay: Increase in susceptibility to SDS in Candida parapsilosis isolate A assessed as cell wall damage at 16 times MIC after 1 hr relative to control; assay type: functional, organism-based; summary of the method: as §4
Nakaseomyces glabratus [15] = assay: Antifungal activity against Candida glabrata isolate 1 assessed as cell wall damage at MIC by Transmission electron microscopy; assay type: functional, organism-based
Summary of the method: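 Cells recovered 8 h after a 1-h drug exposure were grown on SDA for 24 h at 35°C. Colonies fixed at 4°C in 0.1 M cacodylate (pH 7.2) with 2% glutaraldehyde and 2% paraformaldehyde, ethanol-dehydrated and embedded in Lowicryl K4M. Thin sections examined by transmission EM.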

Pichia kudriavzevii [16] = assay: Fungicidal activity against Candida krusei isolate 1 assessed as log reduction in bacterial count at 4 times MIC after 48 hrs by time-kill analysis; assay type: functional; conditions: isolate 1, 48 h
Summary of the method: (§6)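 Isolates subcultured twice on SDA, suspended to 0.5 McFarland, giving ~1 x 10^5 to 5 x 10^5 CFU/ml in MOPS-buffered RPMI 1640 (pH 7.0) with or without drug at multiples of MIC (MIC by CLSI M27-A3). Tubes shaken at 35°C with continuous drug. Sampled at 0–48 h, diluted 10-fold and plated on SDA; CFU counted after 48 h at 35°C. Run twice per isolate; means.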

Nakaseomyces glabratus [17] = assay: Increase in susceptibility to calcofluor white in Candida glabrata isolate 1 assessed as cell wall damage at MIC after 1 hr relative to control; assay type: functional, organism-based; summary of the method: as §3
Candida albicans [18] = assay: Increase in susceptibility to calcofluor white in Candida albicans isolate 1 assessed as cell wall damage at 16 times MIC after 1 hr relative to control; assay type: functional, organism-based; summary of the method: as §3
Nakaseomyces glabratus [19] = assay: Antifungal activity against Candida glabrata isolate 3 assessed as time period for bacterial growth inhibition at 4 times MIC after 1 hr drug exposure; assay type: functional; summary of the method: as §5
Pichia kudriavzevii [20] = assay: Fungicidal activity against Candida krusei isolate ATCC 6258 assessed as log reduction in bacterial count at 4 times MIC after 48 hrs by time-kill analysis; assay type: functional; conditions: isolate ATCC 6258, 48 h; summary of the method: as §6
Candida albicans [21] = assay: Fungicidal activity against Candida albicans ATCC 90028 assessed as log reduction in bacterial count at 4 times MIC after drug exposure for 1 hr followed by washout measured after 48 hrs in the absence of drug by PAFE study; assay type: functional; summary of the method: as §1

SMILES: CCCCCOc1ccc(-c2ccc(-c3ccc(C(=O)N[C@H]4C[C@@H](O)[C@@H](O)NC(=O)[C@@H]5[C@@H](O)[C@@H](C)CN5C(=O)[C@H]([C@@H](C)O)NC(=O)[C@H]([C@H](O)[C@@H](O)c5ccc(O)cc5)NC(=O)[C@@H]5C[C@@H](O)CN5C(=O)[C@H]([C@@H](C)O)NC4=O)cc3)cc2)cc1 [ANIDULAFUNGIN] ({pTerphenylCO(4''-OnC5H11)}-[Orn(4R-OH,5R-OH)]T[Hyp][hTyr(3S-OH,4S-OH)]T[Pro(3S-OH,4S-Me)]; lactam 1-C)
- log reduction (Nakaseomyces glabratus [1]): 2.81
- MIC (Candida parapsilosis [2]): 1 µg/mL (≈ 0.877 µM)
- log reduction (Candida parapsilosis [3]): 2.77 log CFU/ml
- log reduction (Nakaseomyces glabratus [4]): 0.89
- Activity (Nakaseomyces glabratus [5]): Active
- MIC (Nakaseomyces glabratus [6]): 0.03 µg/mL (≈ 0.0263 µM)
- inhibition (INH) (Candida parapsilosis [7]): 27%
- Activity (Nakaseomyces glabratus [8]): Active
- Activity (Candida albicans [9]): Active
- inhibition (INH) (Nakaseomyces glabratus [10]): 33%
- log reduction (Candida parapsilosis [11]): 3.47
- Time (Candida albicans [12]): 8 h
- log reduction (Candida albicans [13]): 2.52 log CFU/ml
- Activity (Candida parapsilosis [14]): Active
- Activity (Nakaseomyces glabratus [15]): Active
- log reduction (Pichia kudriavzevii [16]): 2.29 log CFU/ml
- Activity (Nakaseomyces glabratus [17]): Active
- Activity (Candida albicans [18]): Active
- Time (Nakaseomyces glabratus [19]): 8 h
- log reduction (Pichia kudriavzevii [20]): 2.94 log CFU/ml
- log reduction (Candida albicans [21]): 1.89
